Measurements taken from ChEMBL document CHEMBL2331240, “Focused library development of 2-phenylacrylamides as broad spectrum cytotoxic agents” (2013).

Tests used:
[1] = Cytotoxicity against human BE(2)-C cells assessed as growth inhibition measured after 72 hrs by MTT assay; assay type: functional
How it was run: (§1)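 Cells in log phase were seeded in duplicate at 2500–4000 cells/well in supplemented DMEM (37 °C, 5% CO2). Drug from a 40 mM DMSO stock was added on day 0, 24 h post-plating. Read-out was MTT absorbance at 540 nm after 72 h.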

[2] = system: SW480; assay: Cytotoxicity against human SW480 cells assessed as growth inhibition measured after 72 hrs by MTT assay; assay type: functional; conditions: SW480, 72 h; how it was run: as §1
[3] = system: MCF7; assay: Cytotoxicity against human MCF7 cells assessed as growth inhibition measured after 72 hrs by MTT assay; assay type: functional; conditions: MCF7, 72 h; how it was run: as §1
[4] = system: A2780; assay: Cytotoxicity against human A2780 cells assessed as growth inhibition measured after 72 hrs by MTT assay; assay type: functional; conditions: A2780, 72 h; how it was run: as §1
[5] = Cytotoxicity against human MIA cells assessed as growth inhibition measured after 72 hrs by MTT assay; assay type: functional; how it was run: as §1
[6] = Cytotoxicity against human H460 cells assessed as growth inhibition measured after 72 hrs by MTT assay; assay type: functional; conditions: NCI-H460, 72 h; how it was run: as §1
[7] = Cytotoxicity against mouse SMA cells assessed as growth inhibition measured after 72 hrs by MTT assay
[8] = system: A-431; assay: Cytotoxicity against human A431 cells assessed as growth inhibition measured after 72 hrs by MTT assay; assay type: functional; conditions: A-431, 72 h; how it was run: as §1
[9] = system: HT-29; assay: Cytotoxicity against human HT-29 cells assessed as growth inhibition measured after 72 hrs by MTT assay; assay type: functional; conditions: HT-29, 72 h; how it was run: as §1
[10] = Cytotoxicity against human SJ-G2 cells assessed as growth inhibition measured after 72 hrs by MTT assay; assay type: functional; conditions: SJ-G2, 72 h; how it was run: as §1
[11] = system: DU-145; assay: Cytotoxicity against human DU145 cells assessed as growth inhibition measured after 72 hrs by MTT assay; assay type: functional; conditions: DU-145, 72 h; how it was run: as §1

Compound: COc1ccc(CNC(=O)/C(C#N)=C/c2cccc3ccccc23)cc1
- GI50 [1]: 14 µM
- GI50 [2]: 14 µM
- GI50 [3]: 16 µM
- GI50 [4]: 16 µM
- GI50 [5]: 15 µM
- GI50 [6]: 15 µM
- GI50 [7]: 15 µM
- GI50 [8]: 15 µM
- GI50 [9]: 13 µM
- GI50 [10]: 15 µM
- GI50 [11]: 16 µM

Compound: COc1ccc(CNC(=O)/C(C#N)=C/c2ccc(C)o2)cc1
- GI50 [1]: 21 µM
- GI50 [2]: 29 µM
- GI50 [3]: 21 µM
- GI50 [4]: 60 µM
- GI50 [5]: 51 µM
- GI50 [6]: > 100 µM
- GI50 [7]: 69 µM
- GI50 [8]: 58 µM
- GI50 [9]: 92 µM
- GI50 [10]: 75 µM
- GI50 [11]: 39 µM

Compound: N#C/C(=C\c1ccccc1)C(=O)NCc1ccc(Cl)c(Cl)c1
- GI50 [1]: 32 µM
- GI50 [2]: 49 µM
- GI50 [3]: 29 µM
- GI50 [4]: 49 µM
- GI50 [5]: 47 µM
- GI50 [6]: 61 µM
- GI50 [7]: 43 µM
- GI50 [8]: 43 µM
- GI50 [9]: 70 µM
- GI50 [10]: 43 µM
- GI50 [11]: 71 µM

Compound: N#C/C(=C\c1ccco1)C(=O)NCc1ccc(Cl)c(Cl)c1
- GI50 [1]: > 50 µM
- GI50 [2]: > 50 µM
- GI50 [3]: 20 µM
- GI50 [4]: > 50 µM
- GI50 [5]: > 50 µM
- GI50 [6]: > 50 µM
- GI50 [7]: 38 µM
- GI50 [8]: > 50 µM
- GI50 [9]: 20 µM
- GI50 [10]: > 50 µM
- GI50 [11]: 24 µM

Compound: N#C/C(=C\c1ccc[nH]1)C(=O)NCc1ccc(Cl)c(Cl)c1
- GI50 [1]: 43 µM
- GI50 [2]: > 50 µM
- GI50 [3]: 6 µM
- GI50 [4]: > 50 µM
- GI50 [5]: > 50 µM
- GI50 [6]: > 50 µM
- GI50 [7]: > 50 µM
- GI50 [8]: > 50 µM
- GI50 [9]: 85 µM
- GI50 [10]: > 50 µM
- GI50 [11]: > 50 µM

Compound: COc1ccc(CNC(=O)/C(C#N)=C/c2ccc(Br)o2)cc1
- GI50 [1]: 13 µM
- GI50 [2]: 14 µM
- GI50 [3]: 11 µM
- GI50 [4]: 12 µM
- GI50 [5]: 16 µM
- GI50 [6]: 16 µM
- GI50 [7]: 14 µM
- GI50 [8]: 9 µM
- GI50 [9]: 10 µM
- GI50 [10]: 13 µM
- GI50 [11]: 12 µM

Compound: COc1ccc(CNC(=O)/C(C#N)=C/c2ccc(C)cc2)cc1
- GI50 [1]: 35 µM
- GI50 [2]: 34 µM
- GI50 [3]: 36 µM
- GI50 [4]: 33 µM
- GI50 [5]: 38 µM
- GI50 [6]: 41 µM
- GI50 [7]: 42 µM
- GI50 [8]: 26 µM
- GI50 [9]: 36 µM
- GI50 [10]: 39 µM
- GI50 [11]: 34 µM

Compound: COc1ccc(CNC(=O)/C(C#N)=C/c2ccc(-c3ccccc3)o2)cc1
- GI50 [1]: > 100 µM
- GI50 [2]: > 100 µM
- GI50 [3]: 3 µM
- GI50 [4]: > 100 µM
- GI50 [5]: > 100 µM
- GI50 [6]: > 100 µM
- GI50 [7]: > 100 µM
- GI50 [8]: > 100 µM
- GI50 [9]: 56 µM
- GI50 [10]: > 100 µM
- GI50 [11]: > 100 µM

Compound: COc1ccc(CNC(=O)/C(C#N)=C/c2ccc3ccccc3c2)cc1
- GI50 [1]: 42 µM
- GI50 [2]: 41 µM
- GI50 [3]: 33 µM
- GI50 [4]: 40 µM
- GI50 [5]: 49 µM
- GI50 [6]: > 100 µM
- GI50 [7]: 43 µM
- GI50 [8]: 37 µM
- GI50 [9]: 54 µM
- GI50 [10]: 40 µM
- GI50 [11]: 80 µM

Compound: N#C/C(=C\c1c(F)c(F)c(F)c(F)c1F)C(=O)c1ccc[nH]1
- GI50 [1]: 14 µM
- GI50 [2]: > 100 µM
- GI50 [3]: 23 µM
- GI50 [4]: 64 µM
- GI50 [5]: 25 µM
- GI50 [6]: 31 µM
- GI50 [7]: > 100 µM
- GI50 [8]: 64 µM
- GI50 [9]: 224 µM
- GI50 [10]: 23 µM
- GI50 [11]: > 100 µM

Compound: N#C/C(=C\c1cccc2ccccc12)C(=O)NCc1ccc(Cl)c(Cl)c1
- GI50 [1]: 7 µM
- GI50 [2]: 11 µM
- GI50 [3]: 8 µM
- GI50 [4]: 7 µM
- GI50 [5]: 8 µM
- GI50 [6]: 7 µM
- GI50 [7]: 7 µM
- GI50 [8]: 8 µM
- GI50 [9]: 7 µM
- GI50 [10]: 13 µM
- GI50 [11]: 12 µM

Compound: COc1ccc(/C=C(\C#N)C(=O)NCc2ccc(Cl)c(Cl)c2)cc1
- GI50 [1]: 93 µM
- GI50 [2]: 95 µM
- GI50 [3]: 45 µM
- GI50 [4]: 86 µM
- GI50 [5]: 79 µM
- GI50 [6]: > 100 µM
- GI50 [7]: > 100 µM
- GI50 [8]: 90 µM
- GI50 [9]: > 100 µM
- GI50 [10]: > 100 µM
- GI50 [11]: 70 µM

Compound: COc1ccc(CNC(=O)/C(C#N)=C/c2ccc[nH]2)cc1
- GI50 [1]: 47 µM
- GI50 [2]: > 50 µM
- GI50 [3]: 34 µM
- GI50 [4]: > 50 µM
- GI50 [5]: > 50 µM
- GI50 [6]: > 50 µM
- GI50 [7]: > 50 µM
- GI50 [8]: > 50 µM
- GI50 [9]: > 50 µM
- GI50 [10]: > 50 µM
- GI50 [11]: > 50 µM

Compound: COc1ccc(CNC(=O)/C(C#N)=C/c2ccc(Cl)cc2)cc1
- GI50 [1]: 12 µM
- GI50 [2]: 10 µM
- GI50 [3]: 11 µM
- GI50 [4]: 7 µM
- GI50 [5]: 16 µM
- GI50 [6]: 14 µM
- GI50 [7]: 17 µM
- GI50 [8]: 6 µM
- GI50 [9]: 7 µM
- GI50 [10]: 11 µM
- GI50 [11]: 7 µM

Compound: N#C/C(=C\c1ccc([N+](=O)[O-])cc1)C(=O)c1c[nH]c2ccccc12
- GI50 [1]: 40 µM
- GI50 [2]: 42 µM
- GI50 [3]: 35 µM
- GI50 [4]: 48 µM
- GI50 [5]: 46 µM
- GI50 [6]: 47 µM
- GI50 [7]: 60 µM
- GI50 [8]: 46 µM
- GI50 [9]: 41 µM
- GI50 [10]: 37 µM
- GI50 [11]: 59 µM

Compound: N#C/C(=C\c1ccc(Cl)cc1)C(=O)NCc1ccc(Cl)c(Cl)c1
- GI50 [1]: 31 µM
- GI50 [2]: 30 µM
- GI50 [3]: 21 µM
- GI50 [4]: 32 µM
- GI50 [5]: 31 µM
- GI50 [6]: 33 µM
- GI50 [7]: 33 µM
- GI50 [8]: 30 µM
- GI50 [9]: 33 µM
- GI50 [10]: 30 µM
- GI50 [11]: 30 µM

Compound: COc1ccc(CNC(=O)/C(C#N)=C/c2ccc(Cl)o2)cc1
- GI50 [1]: 11 µM
- GI50 [2]: 13 µM
- GI50 [3]: 9 µM
- GI50 [4]: 9 µM
- GI50 [5]: 15 µM
- GI50 [6]: 15 µM
- GI50 [7]: 14 µM
- GI50 [8]: 9 µM
- GI50 [9]: 9 µM
- GI50 [10]: 13 µM
- GI50 [11]: 12 µM

Compound: N#C/C(=C\c1c[nH]c2ccccc12)C(=O)c1c[nH]c2ccccc12
- GI50 [1]: 12 µM
- GI50 [2]: 8.3 µM
- GI50 [3]: 11 µM
- GI50 [4]: 9.3 µM
- GI50 [5]: 14 µM
- GI50 [6]: 7.6 µM
- GI50 [7]: 15 µM
- GI50 [8]: 7.6 µM
- GI50 [9]: 6 µM
- GI50 [10]: 13 µM
- GI50 [11]: 17 µM

Compound: COc1ccc(CNC(=O)/C(C#N)=C/c2ccco2)cc1
- GI50 [1]: 24 µM
- GI50 [2]: 31 µM
- GI50 [3]: 27 µM
- GI50 [4]: 24 µM
- GI50 [5]: 34 µM
- GI50 [6]: 32 µM
- GI50 [7]: 33 µM
- GI50 [8]: 16 µM
- GI50 [9]: 22 µM
- GI50 [10]: 31 µM
- GI50 [11]: 29 µM

Compound: COc1ccc(CNC(=O)/C(C#N)=C/c2ccoc2)cc1
- GI50 [1]: 7 µM
- GI50 [2]: 8 µM
- GI50 [3]: 7 µM
- GI50 [4]: 6 µM
- GI50 [5]: 8 µM
- GI50 [6]: 8 µM
- GI50 [7]: 7 µM
- GI50 [8]: 5 µM
- GI50 [9]: 6 µM
- GI50 [10]: 8 µM
- GI50 [11]: 7 µM

Compound: N#C/C(=C\c1ccc2ccccc2c1)C(=O)NCc1ccc(Cl)c(Cl)c1
- GI50 [1]: 40 µM
- GI50 [2]: 50 µM
- GI50 [3]: 29 µM
- GI50 [4]: 44 µM
- GI50 [5]: 44 µM
- GI50 [6]: > 100 µM
- GI50 [7]: 64 µM
- GI50 [8]: 50 µM
- GI50 [9]: 44 µM
- GI50 [10]: 49 µM
- GI50 [11]: 77 µM

Compound: N#C/C(=C\c1c(F)c(F)c(F)c(F)c1F)C(=O)c1c[nH]c2ccccc12
- GI50 [1]: 10 µM
- GI50 [2]: 18 µM
- GI50 [3]: 13 µM
- GI50 [4]: 11 µM
- GI50 [5]: 21 µM
- GI50 [6]: 35 µM
- GI50 [7]: 20 µM
- GI50 [8]: 19 µM
- GI50 [9]: 18 µM
- GI50 [10]: 14 µM
- GI50 [11]: 30 µM
